Where “and” joins values, the source holds several entries; their conditions need not be identical. Equal entries are not always repeated. Where two headings read alike, the source gives them in different places.
Experiments:
[1] = system: U87MG human glioblastoma xenografts; assay: U87MG glioblastoma xenograft efficacy study; assay type: in vivo, athymic mice; conditions: for T/C (final tumor weights) / tumor growth inhibition: U87MG xenografts; for tolerability of doses: i.p. dosing for 14 days
SNUC2B cells = assay: Antiproliferative GI50 assay, SNUC2B; assay type: cell-based; conditions: Homo sapiens, SNU-C2B, 96 h, read-out: antiproliferative GI50
Summary of the method: (§1)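 Cells grown in DMEM with 2 mmol/L glutamine, penicillin/streptomycin and 10% FBS at 37°C in 5% CO2, and mycoplasma-negative by PCR. Continuous 96 h exposure to test compound. Proliferation was read by Alamar Blue or sulforhodamine B, and GI50 was taken as the concentration giving 50% inhibition of proliferation.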

[2] = system: AKT phosphorylation (Ser473, Thr308) in U87MG tumor xenografts; assay: Pharmacodynamic AKT phosphorylation in U87MG xenografts; assay type: in vivo, athymic mice
LoVo cells = assay: Antiproliferative GI50 assay, LoVo; assay type: cell-based; conditions: Homo sapiens, 96 h, read-out: antiproliferative GI50
Summary of the method: as §1

HCT116 cells = assay: Antiproliferative GI50 assay, HCT116; assay type: cell-based; conditions: Homo sapiens, HCT-116, 96 h, read-out: antiproliferative GI50
Summary of the method: as §1

[3] = system: IGROV-1 human ovarian cancer xenografts; assay: IGROV-1 ovarian cancer xenograft efficacy study; assay type: in vivo, athymic mice; conditions: IGROV-1 xenografts
[4] = mice, 10 mg/kg; cited from earlier work
[5] = system: poly(ADP-ribose) polymerase cleavage in U87MG xenografts; assay: PARP cleavage in U87MG xenografts; assay type: in vivo, athymic mice; conditions: 4 hours after oral dosing with 25 to 150 mg/kg
[6] = system: U87MG human glioblastoma xenografts; conditions: PTEN-null U87MG glioblastoma xenografts; cited from earlier work
[7] = system: AKT phosphorylation (Ser473, Thr308) in U87MG tumor xenografts; conditions: for a short time; cited from earlier work
[8] = system: forkhead transcription factor translocation; conditions: read-out: 50% inhibition of forkhead transcription factor translocation; previously reported; cited from earlier work
[9] = system: phosphorylation of GSK3β Ser9 in U87MG cells; assay: Electrochemiluminescent immunoassay; assay type: cell-based, human
Summary of the method: (§2)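 U87MG cells were seeded at 8 × 10^4 cells/mL and treated 48 h later for 2 or 8 h with 5 to 500 nmol/L inhibitor. Cells were lysed and freeze-thawed once at -80°C, and lysate went directly onto Meso Scale multiplex phospho/total plates with overnight sample incubation before secondary antibody. One well from each of three independent plates was read. IC50 is given as mean ±SD.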

[10] = system: phosphorylation of GSK3β in U87MG tumor xenografts; assay: Pharmacodynamic GSK3β phosphorylation in U87MG xenografts; assay type: in vivo, athymic mice; conditions: 50 mg/kg b.i.d or 100 mg/kg u.i.d i.p. for 4 days
[11] = Pharmacokinetics of PI-540 and PI-620 in BALB/c mice; assay type: in vivo; conditions: for volume of distribution: female BALB/c mice, 10 mg/kg i.v.; for plasma clearance / oral bioavailability / terminal half-life in plasma / terminal half-life in tissues / spleen to plasma ratio: mice; for plasma clearance / terminal half-life in plasma / terminal half-life in tissues / spleen to plasma ratio: 10 mg/kg; for oral bioavailability: 10 mg/kg i.v. and p.o.; for terminal half-life in plasma / terminal half-life in tissues: after i.v. administration; for spleen to plasma ratio: following i.v. dosing
[12] = system: panel of human cancer cell lines and human umbilical vein endothelial cells; assay: Antiproliferative GI50 assay, cell line panel; assay type: cell-based; conditions: 96 hours continuous exposure
Summary of the method: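 Tumor lines were grown in DMEM with 2 mmol/L glutamine, antibiotics and 10% FBS at 37°C in 5% CO2, and read by Alamar Blue or sulforhodamine B. Pooled HUVEC were used at passages 3 to 8 and read by an alkaline phosphatase assay. Exposure was continuous for 96 h. GI50 is the mean of three independent determinations.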

p110γ = p110γ (Homo sapiens, UniProt P48736); assay: Phosphatidylinositide 3-kinase scintillation proximity assay, p110γ; assay type: biochemical; conditions: read-out: IC50 against p110γ; 1 μmol/L ATP
[13] = system: phosphorylation of S6 ribosomal protein Ser235/Ser236 in U87MG cells; assay: Electrochemiluminescent immunoassay; assay type: cell-based, human; conditions: at 2 hours and, more potently, at 8 hours
Summary of the method: as §2

[14] = system: phosphorylation of p70S6K Thr421/Ser424 in U87MG cells; assay: Electrochemiluminescent immunoassay; assay type: cell-based, human; conditions: at 2 hours and, more potently, at 8 hours
Summary of the method: as §2

[15] = system: phosphorylation of AKT (Thr308, Ser473) in U87MG cells; assay: Electrochemiluminescent immunoassay; assay type: cell-based, human; conditions: 2 or 8 h
Summary of the method: as §2

[16] = 25 mg/kg daily p.o. for 19 days
[17] = 25 mg/kg oral daily for 13 days
[18] = 50 mg/kg b.i.d. i.p. for 14 days, 50 mg/kg
[19] = 50 mg/kg b.i.d or 100 mg/kg u.i.d i.p. for 4 days, at 1 hour
[20] = 25 mg/kg b.i.d i.p. for 14 days, 25 mg/kg
[21] = 50 mg/kg u.i.d i.p. for 14 days

Sequence of p110γ (P48736 whole entry, species assumed): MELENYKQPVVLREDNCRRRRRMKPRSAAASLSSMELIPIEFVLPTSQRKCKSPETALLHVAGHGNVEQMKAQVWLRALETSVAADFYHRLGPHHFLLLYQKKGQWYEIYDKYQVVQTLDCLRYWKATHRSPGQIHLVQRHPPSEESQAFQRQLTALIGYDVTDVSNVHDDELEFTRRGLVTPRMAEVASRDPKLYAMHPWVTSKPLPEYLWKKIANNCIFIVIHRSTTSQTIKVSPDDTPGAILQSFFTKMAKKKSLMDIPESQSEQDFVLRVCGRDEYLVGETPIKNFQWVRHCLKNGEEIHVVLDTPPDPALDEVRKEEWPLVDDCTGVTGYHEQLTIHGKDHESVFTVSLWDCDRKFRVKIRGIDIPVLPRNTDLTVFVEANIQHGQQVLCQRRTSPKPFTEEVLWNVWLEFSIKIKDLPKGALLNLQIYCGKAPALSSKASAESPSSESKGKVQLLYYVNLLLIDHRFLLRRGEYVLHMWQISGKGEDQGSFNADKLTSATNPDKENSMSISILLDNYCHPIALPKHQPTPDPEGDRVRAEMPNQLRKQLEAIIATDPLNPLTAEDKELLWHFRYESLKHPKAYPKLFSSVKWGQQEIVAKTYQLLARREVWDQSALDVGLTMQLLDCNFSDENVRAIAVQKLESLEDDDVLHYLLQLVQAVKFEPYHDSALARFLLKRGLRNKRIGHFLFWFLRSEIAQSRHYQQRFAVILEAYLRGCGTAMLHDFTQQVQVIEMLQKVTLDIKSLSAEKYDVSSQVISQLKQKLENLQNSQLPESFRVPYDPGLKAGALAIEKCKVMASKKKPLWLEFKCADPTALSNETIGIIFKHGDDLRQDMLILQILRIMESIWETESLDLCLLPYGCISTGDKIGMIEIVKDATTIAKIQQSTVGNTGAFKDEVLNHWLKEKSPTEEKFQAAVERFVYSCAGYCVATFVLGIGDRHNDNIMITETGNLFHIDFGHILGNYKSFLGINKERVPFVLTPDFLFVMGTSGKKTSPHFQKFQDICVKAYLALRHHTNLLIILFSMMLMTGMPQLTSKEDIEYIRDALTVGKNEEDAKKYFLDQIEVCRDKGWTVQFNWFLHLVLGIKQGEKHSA

In the case of CS(=O)(=O)N1CCN(Cc2cc3nc(-c4cccc5[nH]ncc45)nc(N4CCOCC4)c3s2)CC1 [GDC-0941, 2-(1H-Indazol-4)-6-(4-methanesulfonyl-piperazin-1-ylmethyl)-4-morpholin-4-yl-thieno[3,2-d]pyrimidine], the “T/C (final tumor weights)” value [1, 16] is reported as 23.4%, the tumor growth inhibition [1, 16] is reported as 76.6% and the “T/C (final tumor weights)” value ([1]; 150 mg/kg daily p.o. for 19 days) is reported as 2.3%. The tumor growth inhibition ([1]; 150 mg/kg daily p.o. for 19 days, 150 mg/kg) was 98% and 97.7%, the tolerability of therapy ([1]; athymic mice, 25 to 150 mg/kg daily p.o. for 19 days, all groups gained weight at similar rates to controls) was “well tolerated” and the GI50 (SNUC2B cells) was 1630 nM. For the same compound, the “levels of activated AKT Ser473 in tumor” value ([2]; 150 mg/kg daily p.o. for 19 days, 4 hours after the last dose) was “undetectable”, the “duration of maintained inhibition of AKT Ser473 phosphorylation in tumor” value ([2]; oral dosing) was > 8 h and the GI50 (LoVo cells) was 180 nM. For the same compound, the GI50 (HCT116 cells) was 905 nM, the T/C [3, 17] was 50.5% and the tumor growth inhibition [3, 17] was 49.5%. For the same compound, the T/C ([3]; 150 mg/kg oral daily for 13 days) was 19.7%, the tumor growth inhibition ([3]; 150 mg/kg oral daily for 13 days, 150 mg/kg) was 80% and 80.3% and the oral bioavailability [4] was 78%. For the same compound, the “poly(ADP-ribose) polymerase cleavage in tumor samples” value [5] was “clear increase”.

For Oc1cccc(-c2nc(N3CCOCC3)c3oc4ncccc4c3n2)c1 [PI-103], the GI50 (SNUC2B cells) is listed as 827 nM, the “growth inhibition in xenografts” value [6] is listed as > 50% and the GI50 (LoVo cells) is listed as 22 nM. The “inhibition of phosphorylation of AKT Ser473 in tumor” value [7] was ≤ 50% and the IC50 [8] was 30 nM.

For CN1CCN(Cc2cc3nc(-c4cccc(O)c4)nc(N4CCOCC4)c3s2)CC1 [PI-540], the “fold less potent in inhibiting phosphorylation of GSK3β Ser9 compared with phosphorylation of AKT” value [9] was 10 fold, the “T/C (final tumor weights)” value [1, 18] was 34% and 33.9% and the tumor growth inhibition [1, 18] was 66% and 66.1%. The tolerability of doses ([1]; athymic mice) was “very well tolerated”, the “inhibition of phosphorylation on AKT Ser473 in tumor” value [2, 19] was > 50% and the “inhibition of phosphorylation on AKT Thr308 in tumor” value [2, 19] was > 50%. For the same compound, the “inhibition of phosphorylation of GSK3β in tumor” value [10] was “no detectable inhibition”, the volume of distribution [11] was 300 mL and the plasma clearance [11] was “high”. For the same compound, the oral bioavailability [11] was < 10%, the “terminal half-life in plasma” value [11] was 0.24 h and the “terminal half-life in tissues” value [11] was 7.6 h. For the same compound, the “spleen to plasma ratio” value [11] was 31, the “growth inhibition potency in each cell line of the panel” value [12] was “submicromolar” and the IC50 (p110γ) was > 300 nM.

For OCCN1CCN(Cc2cc3nc(-c4cccc(O)c4)nc(N4CCOCC4)c3s2)CC1 [PI-620], the “T/C (final tumor weights)” value [1, 20] was 27% and 26.7%, the tumor growth inhibition [1, 20] was 73% and 73.3% and the “T/C (final tumor weights)” value [1, 21] was 44.8%. The tumor growth inhibition [1, 21] was 55.2%, the tolerability of doses ([1]; athymic mice) was “very well tolerated” and the volume of distribution [11] was 206 mL. The plasma clearance [11] was “high”, the oral bioavailability [11] was < 10% and the “terminal half-life in plasma” value [11] was 0.9 h. The “terminal half-life in tissues” value [11] was 4.3 h, the “spleen to plasma ratio” value [11] was 13.9 and the “growth inhibition potency in each cell line of the panel” value [12] was “submicromolar”. For the same compound, the IC50 (p110γ) was > 300 nM.

In the case of CO[C@H]1C[C@@H]2CC[C@@H](C)[C@@](O)(O2)C(=O)C(=O)N2CCCC[C@H]2C(=O)O[C@H]([C@H](C)C[C@@H]2CC[C@@H](O)[C@H](OC)C2)CC(=O)[C@H](C)/C=C(\C)[C@@H](O)[C@@H](OC)C(=O)[C@H](C)C[C@H](C)/C=C/C=C/C=C/1C [Rapamycin], the “effect on phosphorylation of S6 ribosomal protein” value [13] is reported as “inhibited”, the “effect on phosphorylation of GSK3β” value ([9]; 2 or 8 h) is reported as “did not affect” and the “effect on phosphorylation of p70S6K” value [14] is reported as “inhibited”. For the same compound, the “effect on phosphorylation of AKT” value [15] was “did not affect”.

Reference: PMC2718129 (Molecular cancer therapeutics, 2009)
